The target of data set [1] is T1, PXR (NR1I2) (Homo sapiens, UniProt O75469).
T1 sequence (O75469 whole entry): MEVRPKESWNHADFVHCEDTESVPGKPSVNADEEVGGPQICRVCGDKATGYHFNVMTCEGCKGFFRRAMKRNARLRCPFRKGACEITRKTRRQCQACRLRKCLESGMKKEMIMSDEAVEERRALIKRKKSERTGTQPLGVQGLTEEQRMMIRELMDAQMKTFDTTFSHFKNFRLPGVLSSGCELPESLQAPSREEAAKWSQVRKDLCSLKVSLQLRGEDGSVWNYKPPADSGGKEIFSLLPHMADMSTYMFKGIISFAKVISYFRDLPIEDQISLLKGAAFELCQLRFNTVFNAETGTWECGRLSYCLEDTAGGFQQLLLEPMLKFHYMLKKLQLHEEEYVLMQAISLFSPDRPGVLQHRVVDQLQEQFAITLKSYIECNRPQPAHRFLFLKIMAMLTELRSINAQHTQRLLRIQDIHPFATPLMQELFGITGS
Nature of the data set: Transactivation of PXR in human HepG2 cells relative to rifampicin. The format is ADME, cell-based. The note with it: read-out: %max.

Data set [2] concerns the target T2, Oxysterols receptor LXR-beta (Homo sapiens, UniProt P55055).
T2 sequence (P55055 whole entry): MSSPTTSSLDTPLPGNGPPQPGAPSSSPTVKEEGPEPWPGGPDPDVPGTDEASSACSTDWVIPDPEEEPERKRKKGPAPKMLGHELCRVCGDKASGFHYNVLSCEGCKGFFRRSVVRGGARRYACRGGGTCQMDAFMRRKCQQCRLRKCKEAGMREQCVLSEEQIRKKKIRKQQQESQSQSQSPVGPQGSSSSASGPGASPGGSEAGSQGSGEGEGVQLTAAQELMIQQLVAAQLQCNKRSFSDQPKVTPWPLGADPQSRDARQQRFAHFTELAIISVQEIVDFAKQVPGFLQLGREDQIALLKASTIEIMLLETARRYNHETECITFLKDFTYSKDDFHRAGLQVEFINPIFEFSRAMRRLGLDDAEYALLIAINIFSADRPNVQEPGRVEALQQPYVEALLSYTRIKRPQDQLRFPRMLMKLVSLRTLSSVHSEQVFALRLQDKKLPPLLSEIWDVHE
Description: Agonist activity at LXRbeta (unknown origin) expressed in African green monkey CV1 cells. The class given is cell-based.

The target of data set [3] is T3, Nuclear receptor subfamily 1 group I member 2 (Homo sapiens, UniProt O75469).
T3 sequence (O75469 whole entry): T1 sequence (O75469 whole entry)
Description: Transactivation of PXR in human HepG2 cells. The format is ADME, cell-based.

Data set [4] is described as follows: Permeability in human Caco2 cells. The class given is ADME, cell-based. As to conditions: Caco-2, read-out: permeability. A digest of the protocol:
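Caco-2 monolayer permeability, reported as permeation coefficient in nm/s; an efflux ratio was also determined.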

For data set [5], the target named is T4, Oxysterols receptor LXR-alpha (Homo sapiens, UniProt Q13133).
T4 sequence (Q13133 whole entry): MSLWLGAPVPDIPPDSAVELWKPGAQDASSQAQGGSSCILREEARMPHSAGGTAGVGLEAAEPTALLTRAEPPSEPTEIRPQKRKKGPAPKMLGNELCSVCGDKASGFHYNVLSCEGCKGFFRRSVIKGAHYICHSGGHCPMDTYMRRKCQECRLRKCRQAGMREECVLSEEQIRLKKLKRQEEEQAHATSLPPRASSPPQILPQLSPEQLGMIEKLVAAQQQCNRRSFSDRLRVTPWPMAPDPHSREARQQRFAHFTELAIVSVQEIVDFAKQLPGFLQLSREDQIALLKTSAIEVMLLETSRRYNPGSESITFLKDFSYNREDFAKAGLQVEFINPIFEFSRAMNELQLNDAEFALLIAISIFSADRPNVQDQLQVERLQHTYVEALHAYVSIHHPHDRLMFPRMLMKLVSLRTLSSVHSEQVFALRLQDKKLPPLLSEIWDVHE
Description: Agonist activity at LXRalpha (unknown origin) expressed in African green monkey CV1 cells. The class given is cell-based.

In data set [6] the target is T5, Oxysterols receptor LXR-alpha (Homo sapiens) (UniProt Q13133).
T5 sequence (whole entry): T4 sequence (Q13133 whole entry)
Description: Agonist activity at LXRalpha (unknown origin) expressed in African green monkey CV1 cells relative to T0901317. The format is cell-based.

The target in data set [7] is T6, Oxysterols receptor LXR-beta (Homo sapiens) (UniProt P55055).
T6 sequence (whole entry): T2 sequence (P55055 whole entry)
Nature of the data set: Agonist activity at LXRbeta (unknown origin) expressed in African green monkey CV1 cells relative to T0901317. The format is cell-based.

In the case of `O=C(O)[C@H]1CC[C@H](C(=O)N2CC[C@](c3ccc(C(O)(C(F)(F)F)C(F)(F)F)cc3)(S(=O)(=O)c3ccc(F)cc3)C2)CC1`, the Emax in data set [1] was found to be 11%. For the same compound, the EC50 in data set [2] was above 7500 nM; in data set [3] it was above 50000 nM; in data set [5], above 3750 nM. Moreover, the Papp in data set [4] was below 1.5 ×10⁻⁶ cm/s.
Take `COC(=O)N1CCC(c2ccc(C(O)(C(F)(F)F)C(F)(F)F)cc2)(S(=O)(=O)c2ccc(F)cc2)C1` (racemic): the EC50 in data set [2] stood at 1900 nM; in data set [5] it was 408 nM. For the same compound, the results for the %max in data set [6] and in data set [7] were 62% and 39%, respectively.

Usually EC50 stands for the concentration needed to bring the measured effect to its halfway point.

The values above are taken from ChEMBL document CHEMBL4339200, “Structure-based Discovery of Phenyl (3-Phenylpyrrolidin-3-yl)sulfones as Selective, Orally Active RORγt Inverse Agonists” (ACS Med Chem Lett, 2019).
